The values below come from ChEMBL document CHEMBL3046823, “Insect muscarinic acetylcholine receptor: pharmacological and toxicological profiles of antagonists and agonists” (J Agric Food Chem, 2007).

Test [1] deals with T1, Muscarinic acetylcholine receptor DM1 (Drosophila melanogaster, UniProt P16395). In words: Displacement of [3H]QNB from Drosophila melanogaster mAChR by scintillation counting.
Test [2] addresses T1, Muscarinic acetylcholine receptor DM1. In words: Displacement of [3H]AF-DX 384 from Drosophila melanogaster mAChR by scintillation counting.
The test system of test [3] is Musca domestica. Nature of the test: Toxicity to Musca domestica (house fly) assessed as mortality at 6.25 ug/fly measured after 24 hr. The class given is functional. The procedure, abridged: (§1)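 Insecticide-susceptible adult female Musca (~25 mg) received PPP (2.5 µg/fly in 0.5 µL acetone, abdominal ventrum), then 90 min at room temperature. The compound (active ingredient) was given by intrathoracic injection in 0.22 µL water or 25-50% Me2SO/water. Mortality was scored at 0.5, 1.0, 1.5, 2.5 and 24 h.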

Test [4] deals with Musca domestica. In words: Toxicity to Musca domestica (house fly) assessed as mortality at 6.25 ug/fly measured after 2.5 hr. The class given is functional. In outline: as §1
For test [5], the system named is Musca domestica. In words: Toxicity to Musca domestica (house fly) assessed as mortality at 6.25 ug/fly measured after 1.5 hr. The class given is functional. The procedure, abridged: as §1
Test [6] concerns Musca domestica. In words: Toxicity to Musca domestica (house fly) assessed as mortality at 6.25 ug/fly measured after 1 hr. Format: functional. In outline: as §1
Test [7] has as its system Musca domestica. In words: Toxicity to Musca domestica (house fly) assessed as mortality at 6.25 ug/fly measured after 0.5 hr. Format: functional. In outline: as §1
Test [8] relates to Musca domestica. In words: Ex vivo inhibition of [3H]QNB binding in brain of Musca domestica (house fly) at 75 ug/fly measured after 24 hr. Format: functional. In outline: (§2)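 Adult female houseflies pretreated with PPP (2.5 µg/fly, topical in acetone, 90 min), then dosed by intrathoracic injection in 0.22 µL water or 25-50% Me2SO/water. Heads were taken 0.5 or 24 h later and homogenized (50 per batch) in 50 mM sodium phosphate pH 7.4. Filtrate (~800 µg protein) was bound with 0.5 nM [3H]QNB, 60 min, 25 °C. Values are relative to vehicle-treated flies; 6−8 measurements over two experiments.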

The subject of test [9] is Musca domestica. Nature of the test: Ex vivo inhibition of [3H]QNB binding in brain of Musca domestica (house fly) at 75 ug/fly measured after 0.5 hr. Format: functional. The procedure, abridged:
as §2

Test [10] has as its system Musca domestica. Nature of the test: Ex vivo inhibition of [3H]QNB binding in brain of Musca domestica (house fly) at 25 ug/fly measured after 24 hr. The class given is functional. In outline:
as §2

For test [11], the system named is Musca domestica. In words: Ex vivo inhibition of [3H]QNB binding in brain of Musca domestica (house fly) at 25 ug/fly measured after 0.5 hr. Format: functional. The procedure, abridged: as §2
The subject of test [12] is Musca domestica. In words: Toxicity to Musca domestica (house fly) assessed as mortality at 7.5 ug/fly measured after 24 hr. Format: functional. In outline:
as §1

The test system of test [13] is Musca domestica. In words: Toxicity to Musca domestica (house fly) assessed as mortality at 7.5 ug/fly measured after 2.5 hr. Format: functional. The procedure, abridged: as §1
The subject of test [14] is Musca domestica. Nature of the test: Toxicity to Musca domestica (house fly) assessed as mortality at 7.5 ug/fly measured after 1.5 hr. The class given is functional. The procedure, abridged: as §1
In test [15] the test system is Musca domestica. Nature of the test: Toxicity to Musca domestica (house fly) assessed as mortality at 7.5 ug/fly measured after 1 hr. The class given is functional. The procedure, abridged: as §1
The subject of test [16] is Musca domestica. In words: Toxicity to Musca domestica (house fly) assessed as mortality at 7.5 ug/fly measured after 0.5 hr. The class given is functional. In outline:
as §1

Test [17] deals with Musca domestica. In words: Toxicity to Musca domestica (house fly) assessed as mortality at 75 ug/fly measured after 24 hr. The class given is functional. In outline: as §1
For test [18], the system named is Musca domestica. In words: Toxicity to Musca domestica (house fly) assessed as mortality at 75 ug/fly measured after 2.5 hr. The class given is functional. In outline:
as §1

Test [19] deals with Musca domestica. In words: Toxicity to Musca domestica (house fly) assessed as mortality at 75 ug/fly measured after 1.5 hr. Format: functional. In outline: as §1
The subject of test [20] is Musca domestica. Nature of the test: Toxicity to Musca domestica (house fly) assessed as mortality at 75 ug/fly measured after 1 hr. The class given is functional. In outline: as §1
In test [21] the test system is Musca domestica. Nature of the test: Toxicity to Musca domestica (house fly) assessed as mortality at 75 ug/fly measured after 0.5 hr. Format: functional. The procedure, abridged: as §1
For test [22], the system named is Musca domestica. Nature of the test: Toxicity to Musca domestica (house fly) assessed as mortality at 25 ug/fly measured after 24 hr. The class given is functional. The procedure, abridged:
as §1

Test [23] concerns Musca domestica. Nature of the test: Toxicity to Musca domestica (house fly) assessed as mortality at 25 ug/fly measured after 2.5 hr. Format: functional. In outline:
as §1

Test [24] relates to Musca domestica. Nature of the test: Toxicity to Musca domestica (house fly) assessed as mortality at 25 ug/fly measured after 1.5 hr. The class given is functional. In outline: as §1
Test [25] has as its system Musca domestica. Nature of the test: Toxicity to Musca domestica (house fly) assessed as mortality at 25 ug/fly measured after 1 hr. Format: functional. In outline:
as §1

Test [26] has as its system Musca domestica. Nature of the test: Toxicity to Musca domestica (house fly) assessed as mortality at 25 ug/fly measured after 0.5 hr. The class given is functional. In outline:
as §1

The test system of test [27] is Musca domestica. In words: Ex vivo inhibition of [3H]QNB binding in brain of Musca domestica (house fly) at 7.5 ug/fly measured after 24 hr. The class given is functional. In outline: as §2
Test [28] concerns Musca domestica. Nature of the test: Ex vivo inhibition of [3H]QNB binding in brain of Musca domestica (house fly) at 7.5 ug/fly measured after 0.5 hr. The class given is functional. In outline:
as §2

Structures are written as SMILES.

T1 sequence (P16395 whole entry): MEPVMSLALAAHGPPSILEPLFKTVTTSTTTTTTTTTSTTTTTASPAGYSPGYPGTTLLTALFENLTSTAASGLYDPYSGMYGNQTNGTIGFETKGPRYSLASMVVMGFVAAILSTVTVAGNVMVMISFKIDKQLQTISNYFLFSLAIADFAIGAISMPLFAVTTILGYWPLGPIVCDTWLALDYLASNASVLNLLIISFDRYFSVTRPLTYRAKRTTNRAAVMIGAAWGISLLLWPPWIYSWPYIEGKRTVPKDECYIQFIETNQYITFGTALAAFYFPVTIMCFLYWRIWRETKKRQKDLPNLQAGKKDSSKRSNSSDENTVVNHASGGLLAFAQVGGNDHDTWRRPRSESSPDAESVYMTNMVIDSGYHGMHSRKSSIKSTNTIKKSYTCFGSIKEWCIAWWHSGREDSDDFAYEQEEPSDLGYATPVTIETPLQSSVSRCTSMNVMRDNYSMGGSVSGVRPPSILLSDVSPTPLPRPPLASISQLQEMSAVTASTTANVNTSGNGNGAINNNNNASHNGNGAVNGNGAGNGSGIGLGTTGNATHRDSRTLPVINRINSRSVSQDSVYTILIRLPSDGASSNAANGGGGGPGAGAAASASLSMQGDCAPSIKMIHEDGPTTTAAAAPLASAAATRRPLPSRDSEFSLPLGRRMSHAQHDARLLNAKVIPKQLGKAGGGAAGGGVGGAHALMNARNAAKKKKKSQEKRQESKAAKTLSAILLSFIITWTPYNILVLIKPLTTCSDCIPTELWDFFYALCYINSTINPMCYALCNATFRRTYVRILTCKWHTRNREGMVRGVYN

Consider `CCCN(CCC)CC1CCCCN1CCNC(=O)N1c2ccccc2C(=O)Nc2cccnc21` (stereo unspecified), for which the values for the Ki in test [1] and in [2] were 4.8 nM and 6.1 nM, respectively. Further, the Activity in the test on Musca domestica [3] was 3%; in the test on Musca domestica [4] it was 3%; with Musca domestica [5], 3%; in the test with Musca domestica [6] it was 3%; in the test on Musca domestica [7] it was 30%.

Regarding `C[C@H](C1=C(CCN(C)C)Cc2ccccc21)c1ccccn1`, the Ki is 510 nM in [1] and 660 nM in [2]. For the same molecule, the “inhibition (INH)” value in the test with Musca domestica [8] is 28%; in the test on Musca domestica [9] it was 81%; in the test on Musca domestica [10], 0%; in the test with Musca domestica [11] it was 41%. In addition, the Activity came to 0% in the test with Musca domestica [12]; 0% in the test with Musca domestica [13]; 0% in the test with Musca domestica [14]; 0% in the test on Musca domestica [15]; 10% in the test with Musca domestica [16]; 23% with Musca domestica [17]. For the same molecule, the Activity with Musca domestica [18] was found to be 97%; in the test with Musca domestica [19], 100%; in the test with Musca domestica [20], 100%; with Musca domestica [21], 100%; in the test on Musca domestica [22], 3%; in the test on Musca domestica [23], 17%. The Activity in the test with Musca domestica [24] is reported as 40%; with Musca domestica [25], 70%; with Musca domestica [26], 100%.

Regarding `C[N+]1(C)CCC(OC(=O)C(c2ccccc2)c2ccccc2)CC1.[I-]` [4-DAMP], the inhibition constant Ki in [1] amounted to 15 nM; in test [2] it was 18 nM. Besides, the “inhibition (INH)” value worked out at 59% with Musca domestica [10], 92% in the test on Musca domestica [11], 49% in the test with Musca domestica [27] and 79% in the test on Musca domestica [28]. The Activity in the test on Musca domestica [12] was 7%; with Musca domestica [13], 3%; in the test with Musca domestica [14], 7%; in the test with Musca domestica [15] it was 10%; with Musca domestica [16], 10%; in the test on Musca domestica [17] it was 33%. Also, the Activity came to 60% in the test on Musca domestica [18]; 57% with Musca domestica [19]; 67% with Musca domestica [20]; 100% in the test with Musca domestica [21]; 10% with Musca domestica [22]; 20% in the test with Musca domestica [23]. Moreover, the figures for the Activity with Musca domestica [24], in the test with Musca domestica [25] and in the test with Musca domestica [26] were 40%, 47% and 60%, respectively.

Regarding `CCN(CC)CC1CCCCN1CC(=O)N1c2ccccc2C(=O)Nc2cccnc21` (stereo unspecified) [OTENZEPAD], the Ki in [1] came out at 1220 nM; in test [2], 1380 nM. The Activity in the test with Musca domestica [3] is 3%; in the test on Musca domestica [4], 10%; in the test with Musca domestica [5], 10%; in the test on Musca domestica [6], 10%; in the test on Musca domestica [7], 17%.
